Screening results: PubChem, several laboratories
D1 mod – allosteric modulators of human D1 dopamine receptor; P21728; 58,000 compounds, 5.9% hits; B-score at 10 µM; AID 641; HEK293 D1, CRE-luciferase, dopamine EC30 potentiation; actives deviate in either direction;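 active means luminescence count or its row- and column-corrected plate score outside the 99.7% band of the plate's sample wells, on either side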
AP complement – alternative pathway complement inhibition, orthogonal assay; 62,000 compounds, 0.08% hits; Human serum alternative complement pathway, LPS-coated ELISA, C3 deposition; tested in compound mixtures; inhibition, % at 5 µM;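 active means inhibition above 30% in each of the two pooled mixtures holding the compound, so the lower value exceeds 30%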;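 further: 0% = serum in Mg-EGTA without compound and 100% = EDTA serum blank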
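Assay system: Human serum alternative complement pathway, C3 deposition on LPS-coated wells | Incubation: 1 h serum-compound exposure at 37 °C | Doses: 5 µM per compound in ten-compound mixtures | Read-out: Percent inhibition | Technique: ELISA with HRP anti-human C3 antibody, TMB substrate, absorbance 450 nm | Replication: Two pool placements per compound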
WNV NS2B-NS3 inh – inhibitors of West Nile virus NS2B-NS3 protease; P06935; WNV NS2B-NS3 protease, fluorogenic substrate Ex360/Em465; active compounds read low; z-score (test concentration not listed); 65,000 compounds, 0.18% hits; AID 577; in the data active means z-score below about -3
hDAT+cocaine – human DAT dopamine uptake with cocaine, either direction. Q01959. LLC-PK1 hDAT cells, [14C]-dopamine uptake with cocaine IC80; actives deviate in either direction. 110,000 compounds, 1.3% hits. AID 449768. B-score at 10 µM;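 active means Z score or B-score, a plate-position-corrected score, falls beyond the plate's 99.7% confidence bounds, in either direction; inactive means both scores lie inside the 99.7% bounds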;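 further: scored against the spread of the other compound wells on the same plate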
Target sequence (Q01959 whole entry, looked up): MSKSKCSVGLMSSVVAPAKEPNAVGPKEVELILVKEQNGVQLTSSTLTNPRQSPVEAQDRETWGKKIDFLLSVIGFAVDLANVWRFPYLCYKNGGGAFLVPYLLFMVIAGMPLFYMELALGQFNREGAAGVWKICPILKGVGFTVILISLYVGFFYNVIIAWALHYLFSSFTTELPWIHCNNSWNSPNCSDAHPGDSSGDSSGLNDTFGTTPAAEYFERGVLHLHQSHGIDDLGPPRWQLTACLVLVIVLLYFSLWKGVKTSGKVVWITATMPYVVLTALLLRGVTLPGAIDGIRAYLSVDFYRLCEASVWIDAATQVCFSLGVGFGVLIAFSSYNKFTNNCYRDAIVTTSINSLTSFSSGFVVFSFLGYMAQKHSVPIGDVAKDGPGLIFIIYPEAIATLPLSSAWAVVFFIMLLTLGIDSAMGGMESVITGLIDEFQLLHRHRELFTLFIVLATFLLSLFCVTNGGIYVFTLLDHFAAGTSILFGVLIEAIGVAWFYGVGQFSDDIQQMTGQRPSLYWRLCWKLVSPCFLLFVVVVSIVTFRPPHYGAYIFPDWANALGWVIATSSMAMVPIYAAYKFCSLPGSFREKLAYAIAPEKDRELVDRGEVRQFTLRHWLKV
D1 mod confirm – confirmation of human D1 dopamine receptor allosteric modulators; shares compounds with D1 mod; HEK293 D1 CRE-luciferase, dopamine EC30 potentiation; active compounds read high; luminescence at 10 µM; 2,200 compounds, 88% hits;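 active means luminescence in either of two replicates above the same-plate mean plus 3 SD of the low-dose dopamine control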
D1 no dopamine – secondary test of D1 modulators: activity without dopamine. shares compounds with D1 mod. HEK293 D1 CRE-luciferase, luminescence, no dopamine; active compounds read high. luminescence at 10 µM. 1,900 compounds, 0.8% hits; in the data active means luminescence above about 3900
Isoprot counter – alters isoproterenol CRE-luciferase response in HEK293 cells; luminescence at 10 µM; shares compounds with D1 mod; AID 647; 2,200 compounds, 63% hits; HEK293 D1 CRE-luciferase, isoproterenol EC30 counter-screen; active compounds read high;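 active means luminescence in either replicate above plate mean of wells with a partly effective reference agonist dose plus 3 SD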;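 further: isoproterenol raises cAMP through native beta-adrenoceptor Gs so signal bypasses D1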
* marks the source's active call; other numbers are inactive results; . = no result given. Only a selection was taken, and hits are over-represented in it overall.

SMILES	D1 mod	AP complement	WNV NS2B-NS3 inh	hDAT+cocaine	D1 mod confirm	D1 no dopamine	Isoprot counter
C=CCSc1ncc(C#N)c(N)n1	.	.	.	-0.152	.	.	.
O=C(c1ccc(Br)o1)N1CCN(c2ccc3nnc(-c4ccc(F)cc4)n3n2)CC1	.	.	.	2.29	.	.	.
CC1CCCC(C)N1C(=O)CSc1nnnn1-c1cccc2c1CCCC2 (stereo unspecified)	.	.	.	0.685	.	.	.
CC1(C)Cc2c(sc3c2c(=N)n(Cc2ccco2)c(=O)n3Cc2ccc(Cl)cc2)CO1	24.5*	6.4	-1.26	0.725	24660*	1604	8816*
Nc1nc2n(n1)C(c1ccco1)CC(c1ccc(F)cc1)N2 (stereo unspecified)	6.97*	22.8	-0.98	0.205	9024*	1664	2560
CCc1c(C)c(C#N)c2nc3ccccc3n2c1N(C)C	4.93*	-11.5	-0.77	0.0602	9428*	1532	4636*
CCNc1nc(SCc2ccccc2)nc(N2CCOCC2)n1	22.5*	-18.2	1.64	0.00252	17404*	.	5532*
O=C(Cn1c(=O)n(Cc2ccc3c(c2)OCO3)c(=O)c2ccccc21)N1CCCc2ccccc21	6.02*	8.9	0.46	-0.0152	10984*	1796	3144*
COc1ccc(C)cc1NC(=O)CSc1nnc(-c2ccc(OC)c(OC)c2)n1N	22.3*	2.4	0.7	1.42	18440*	1560	5076*
COc1ccccc1Oc1nnnn1-c1ccc(C(N)=O)cc1	.	.	.	-1.93	.	.	.
C=CCc1ccccc1OCC(O)CN(CC)CC (stereo unspecified)	.	.	.	-0.256	.	.	.
Nc1nnc(SCc2cccnc2)s1	-0.616	4.0	-0.59	-0.0624	.	.	.
O=C(NC1CC2CCC1C2)C1COc2ccccc2O1 (stereo unspecified)	2.46	2.8	0.47	1.18	.	.	.
Cc1cc(NC(=O)c2cnn3c(C(F)F)cc(-c4ccccc4)nc23)no1	1.92	-13.9	0.27	-0.928	.	.	.
Cc1ccc2c(c1)cc(CN(Cc1cccs1)C(=O)c1ccco1)c1nnnn12	.	0.4	-1.41	0.556	.	.	.
COC(=O)c1cccc(Nc2nc3ccccc3nc2C)c1	5.17*	22.3	0.84	1.57	9552*	1624	3044*
O=C(NCCc1ccccc1)c1cnn2c(C(F)F)cc(C3CC3)nc12	5.05*	3.1	0.04	0.241	12520*	1540	4428*
O=C(Nc1ccccc1)[C@@H]1CC=C[C@@H]2CCN(Cc3ccc(Cl)c(Cl)c3)C(=O)[C@@H]21	.	.	.	1.79	.	.	.
CCNc1nc(NC(C)C)nc(N(C#N)Cc2ccccc2)n1	8.86*	-7.2	2.03	0.589	22672*	1600	5772*
COC(=O)c1ccc(CSc2nnc(NCc3ccccc3)s2)o1	-0.136	1.6	-0.42	-1.62	.	.	.
CN(C)P(=NC(=O)COc1ccc(Cl)cc1Cl)(N(C)C)N(C)C	-0.622	13.0	-0.62	-0.0428	.	.	.
Cc1ccc(S(=O)(=O)c2cc3c(=O)n4ccccc4nc3n(Cc3ccco3)c2=N)cc1C	5.97*	9.1	-0.51	0.393	13264*	1500	3644*
COc1ccc(C2CC(=O)c3cnc(NC(=O)c4ccccc4OC)nc3C2)c(OC)c1 (stereo unspecified)	6.54*	5.8	0.48	1.52	15748*	1700	3868*
c1ccc(-c2cnnc(SCc3cn4cccnc4n3)n2)cc1	8.52*	17.7	-0.82	-1.07	14784*	1868	3272*
N#Cc1nc(-c2ccco2)oc1NCc1ccc(F)cc1	6.57*	8.2	-0.27	0.708	12560*	1876	3668*
SMILES	D1 mod	AP complement	WNV NS2B-NS3 inh	hDAT+cocaine	D1 mod confirm	D1 no dopamine	Isoprot counter
CCn1c(SCC(=O)c2ccc(O)c(O)c2)nnc1-c1ccc(C)cc1	.	.	.	-0.862	.	.	.
Cc1ccc(C(=O)NC2(C(F)(F)F)N=C3SCCN3C2=O)cc1 (stereo unspecified)	.	.	.	-0.194	.	.	.
CN1CCN(C(=O)C2=C[C@@H](C3CCCCC3)C[C@@H](OCCCCO)O2)CC1	.	.	.	0.00523	.	.	.
N#Cc1nc(-c2ccccc2Cl)oc1NCc1ccco1	4.74*	13.5	0.2	1.52	12632*	1648	4124*
CCOc1ccc(S(=O)(=O)N2CCc3ccccc3C2)cc1	1.29	13.6	0.3	0.151	.	.	.
CC(=O)NC1(C(F)(F)F)C(=O)Nc2c1c(=O)n(C)c(=O)n2C (stereo unspecified)	-0.108	.	-0.37	-0.342	.	.	.
CCOC(=O)N1CCC(NC(=O)CSc2cc(=O)n(C)c3ccc(Cl)cc23)CC1	0.18	32.4	-0.47	.	.	.	.
COc1cc(C(=O)Nc2cc(C)ccn2)cc(OC)c1OC	1.67	12.0	0.67	0.238	.	.	.
CCCc1nc2sc3c(SCC(=O)NCc4ccco4)ncnc3c2c2c1CCC2	5.28*	9.8	0.01	0.145	8768*	1628	4012
Clc1cc(Cl)cc(C2=NC(Cc3ccccc3)CO2)c1 (stereo unspecified)	.	.	.	1.2	.	.	.
CCn1cc(C2=NOC(C(=O)Nc3ccc4c(c3)OCO4)C2)c(C)n1 (stereo unspecified)	6.61*	10.6	-0.08	0.242	8608*	1720	3452*
O=C(NCc1ccc2c(c1)OCO2)c1ccc2c(c1)S(=O)(=O)c1ccccc1C2=O	.	.	.	0.416	.	.	.
COc1cccc(N2[C@@H](CC(C)=O)c3ccc(/C=C/C(C)=O)cc3S2(=O)=O)c1	.	.	.	-0.19	.	.	.
c1cnc2c(SCc3ccc(-c4nnco4)cc3)cccc2c1	5.25*	-4.4	0.17	1.6	8332*	.	3088*
O=C1CC2(CCCCC2)Oc2ccc(F)cc21	.	.	.	-0.158	.	.	.
CSc1nc2ccccc2n1C(=O)Oc1ccccc1	9.36*	10.5	1.77	-0.115	12420*	1516	4488*
CC1CCN(c2nc(-c3ccncc3)nc3ccccc23)CC1	3.89*	13.7	-0.95	0.93	9916*	1776	4700*
Clc1ccc(C2=Nn3c(nnc3-c3n[nH]c4c3CCC4)SC2)cc1Cl	9.38*	13.2	-0.21	0.399	6068*	1632	4288*
CCOC(=O)C1CCCN(c2c(NCCN3CCCCC3C)c(=O)c2=O)C1 (stereo unspecified)	.	.	.	-0.83	.	.	.
CCOC(=O)c1c(C#N)c(SCC(=O)Nc2ccc(OC)cc2)nc2c1CN(CC)CC2	1.73	-12.9	0.34	0.942	.	.	.
CCn1ncc(C2=NOC(C(=O)NCc3ccccc3)C2)c1C (stereo unspecified)	7.67*	4.6	-0.45	-1.61	12364*	1760	3028
OC(CN1CCOCC1)CN1CCOCC1	2.63*	7.6	0.13	.	6000	1732	2564
